Screening data as filed in PubChem BioAssay.
In the library only some 1.3% were active in any assay of this set; here they are far more common.
S100A4 inh HTS = inhibitors of human S100A4 binding to myosin IIA peptide; P26447; AID 652163; S100A4/TAMRA-MyoIIA peptide fluorescence polarization; inhibition, % at 10.7 µM; 0.14% of 360,000 active;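 active means mean inhibition of at least 70% across replicates, with every replicate also reaching that level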
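Assay system: human S100A4 monomer with TAMRA-labelled myosin IIA peptide / Buffer or medium: Calcium-containing HEPES buffer, pH 7.2 / Reagent: TAMRA-labelled myosin IIA heavy-chain peptide probe, 5 nM / Compound: one dose per compound / Timing: polarization read 5 min after assay mix addition, stable 5–60 min / Benchmarks: neutral control DMSO, positive control TFP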
Casp6 inh = inhibitors of human caspase-6; P55212; purified caspase-6, Z-VEID-R110 cleavage fluorescence; inhibition, % at 12.5 µM; 0.53% of 350,000 active;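 active means mean inhibition across replicates at least about 35%, with every replicate also reaching that limit, limit read from the data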;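 further: 0% = median of neutral control wells and 100% = no fluorescence left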
RAD52 anneal inh = inhibitors of human RAD52 DNA annealing. P43351. inhibition, % at 18.7 µM. 0.46% of 360,000 active. recombinant RAD52 DNA annealing, FRET fluorescence;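 active means every replicate showing at least 50% inhibition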
XiGFP reactiv = activators of X-chromosome reactivation in mouse fibroblasts | XiGFP mouse fibroblasts, % GFP-positive cells imaging, 3 d; cells co-treated with 5-aza-dC sensitizer; scaled so ellipticine positive control = 100% | activation, % at 7.58 µM | 0.055% of 360,000 active;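 active means mean normalized replicate activation at least 10% and every replicate at or above 10%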;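 further: 0% = median of on-plate neutral control wells and 100% = ellipticine 6 µM median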
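Material: XiGFP fibroblasts, SV40-immortalized; Buffer or medium: DMEM containing 5-aza-dC; Compound dosing: single point; Times: 3 days compound exposure.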
MLL AF4-AF9 inh = blocks AF4 peptide binding to human AF9. P42568. AlphaScreen, biotin-AF4 peptide binding to FLAG-AF9. inhibition, % at 10 µM. 0.47% of 350,000 active;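 active means every replicate reaching a set inhibition limit, whatever the replicate mean, cut at about 25% in these data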;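 further: 0% = plate neutral control median and 100% = total signal loss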
RAD54 inh = blocks human RAD54 Holliday junction branch migration; Q92698; FAM/BHQ fluorescence; inhibition, % at 10.4 µM; 0.14% of 360,000 active; AID 602329;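 active means mean normalized replicate activity at least 40 and at least half of replicates scoring 40 or more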;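 further: 0% = median of neutral control wells and 100% = median of positive control wells; inhibitors cause a drop in the FAM fluorescence signal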
Numbers without * were called inactive; i = inactive; . = no result given; ! = not active in a repeat.

SMILES | S100A4 inh HTS | Casp6 inh | RAD52 anneal inh | XiGFP reactiv | MLL AF4-AF9 inh | RAD54 inh
Cc1cccc(S(=O)(=O)N2C[C@@H]3N[C@H](C2)C3c2ccc(-c3ccncc3)cc2)c1 (stereo not given in full) | 4.3 | -1.2 | 12.1 | 0.0 | -4.5 | .
COc1ccc(C(=O)Nc2ccc3c(c2)C(=O)N(C)C[C@H](OC)[C@H](C)CN[C@H](C)CO3)cc1 | 7.4 | 1.4 | -2.8 | 0.1 | -1.7 | 11.0
Cc1cc(C)n(CCNC(=O)C2CCC(=O)N(Cc3ccc(Cl)cc3)C2)n1 (stereo not given) | 24.5 | 63.3* | -1.9 | 0.0 | -1.0 | 9.2
O=C(C[C@@H]1C=C[C@H](NC(=O)Nc2ccccc2F)[C@H](CO)O1)NCc1ccccc1 | -3.1 | 1.3 | 1.5 | -0.4 | -4.8 | .
Cc1nc(NC(=O)c2ccc(Cl)cc2)nc2cc3c(cc12)OCO3 | . | . | . | -0.1 | . | 4.6
O=C(O)CC1S/C(=N/N=C/c2ccc(-c3ccc(Cl)c([N+](=O)[O-])c3)o2)NC1=O (stereo not given) | -3.0 | 35.4* | -13.4 | 0.2 | -1.8 | .
CC(C)N1CCc2c(sc(NC(=O)c3ccc4ccccc4c3)c2C(N)=O)C1 | 1.1 | -32.9 | i | 99.2* | -2.6 | -9.4
CO[C@@H]1CN(C)C(=O)c2cc(NS(C)(=O)=O)ccc2OC[C@@H](C)N(C(=O)C2CCCCC2)C[C@@H]1C | -17.4 | -0.6 | -5.6 | -0.4 | -0.3 | 2.7
Nc1ccc2cc3[nH]c4cc(N)ccc4c3nc2c1 | 16.6 | -38.7 | i | 62.8* | -9.2 | .
O=C1NC(Cc2ccc(O)cc2)c2nc3ccc(Br)cc3c(=O)n2-c2cc3ccccc3cc21 (stereo not given) | 1.3 | 3.1 | -7.8 | -0.1 | 1.0 | 1.7
Cc1ccc(C)c(CSC2=NN3CCCC(=O)N=C3S2)c1 | -4.2 | 2.0 | -12.7 | 18.8* | -36.0 | .
Cc1ccc(S(=O)(=O)CCC(=O)Nc2cccc(C)c2)cc1 | . | . | . | 0.5 | . | 10.6
CCCNC(=O)N1CC[C@@H]2[C@@H](CO)N(C)c3ccc(-c4ccc(F)cc4)cc3[C@@H]21 | 92.9* | 3.1 | 2.1 | 0.3 | 19.2 | 8.7
CN1CCCCN2[C@H](CO)[C@H](c3ccc(C#Cc4ccccc4F)cc3)[C@H]2C1 | -0.7 | 4.9 | 69.1* | 0.1 | 16.2 | 16.6
CCS(=O)(=O)Nc1ccc2c(c1)C(=O)N(C)C[C@H](OC)[C@@H](C)CN(C(=O)C1CC1)[C@@H](C)CO2 | 3.1 | -4.6 | 8.7 | -0.2 | -0.3 | 5.9
COc1ccc2c3c([nH]c2c1)[C@@H](CO)N(C(=O)CC1CC1)CC31CCN(C(=O)c2ccccc2)CC1 | 0.3 | 1.5 | -0.5 | 0.1 | -3.4 | .
COC(=O)c1ccccc1NC(=O)c1cc(-c2ccco2)on1 | -16.3 | 65.9* | -18.7 | 0.0 | -0.1 | 1.0
CC(C)NC(=O)N[C@H]1C[C@@H]2O[C@@H](CO)CC[C@@H]2O[C@@H]1CCc1ccc(-c2ccccc2F)cc1 | -9.2 | 0.7 | 19.5 | . | 33.1* | .
CCCC#Cc1ccc([C@H]2[C@H](CO)N3C(=O)CN(S(=O)(=O)Cc4ccccc4)C[C@@H]23)cc1 | 2.1 | 0.7 | 10.1 | 0.9 | 0.6 | .
COc1ccc2c3c([nH]c2c1)[C@@H](CO)N(Cc1ccc(Cl)cc1)CC31CN(Cc2ccccc2)C1 | . | . | . | 0.5 | . | .
CCCNC(=O)Nc1ccc2c(c1)C(=O)N(C)C[C@H](OC)[C@@H](C)CN(Cc1cccnc1)[C@@H](C)CO2 | -0.9 | -3.0 | 13.1 | -0.4 | -1.4 | 5.3
C[C@@H]1CN([C@H](C)CO)C(=O)Cc2cc(NC(=O)CCN3CCOCC3)ccc2O[C@H]1CN(C)S(=O)(=O)c1ccc(F)cc1 | 8.0 | -1.1 | 1.2 | 0.2 | 0.1 | -6.1
Nc1nc(-c2cc(O)ccc2[N+](=O)[O-])cc(-c2ccccc2)c1[N+](=O)[O-] | 6.7 | 46.6* | -47.7 | 0.1 | -1.3 | -0.9
C[C@H](CO)N1C[C@H](C)[C@@H](CN(C)Cc2ccc(Oc3ccccc3)cc2)Oc2c(NC(=O)c3ccncc3)cccc2C1=O | -1.6 | -1.6 | -9.7 | 0.0 | 25.2*! | 1.2
CCCCn1c(NCc2ccncc2)nc2ccccc21 | -7.2 | 0.4 | -18.9 | -0.1 | -4.1 | 11.3
O=C(O)c1cccc(S(=O)(=O)Nc2cccc3ccccc23)c1 | -8.8 | 5.5 | -0.4 | 0.0 | -6.4 | -15.1
COc1ccccc1NC(=O)N1CC[C@@H]2[C@H]1c1cc(-c3ccccc3)ccc1N(C)[C@@H]2CO | -2.3 | 0.3 | 51.9* | 0.0 | -0.4 | 16.8
